Laboratory results: ChEMBL document CHEMBL1135663, “Probing opioid receptor interactions with azacycloalkane amino acids. Synthesis of a potent and selective ORL1 antagonist” (J Med Chem, 2002)
Several values for one entry are separate records, joined by “and”; a condition that tells them apart may be missing. Equal values may be shown once.

How the values were obtained:
[1] = target: Delta-type opioid receptor (Homo sapiens, UniProt P41143); experiment: Binding affinity for opioid receptor type, human Opioid receptor delta 1 expressed in membrane homogenates of COS-1 or CHO cells; assay type: cell-based
Chain of Delta-type opioid receptor (P41143 whole entry): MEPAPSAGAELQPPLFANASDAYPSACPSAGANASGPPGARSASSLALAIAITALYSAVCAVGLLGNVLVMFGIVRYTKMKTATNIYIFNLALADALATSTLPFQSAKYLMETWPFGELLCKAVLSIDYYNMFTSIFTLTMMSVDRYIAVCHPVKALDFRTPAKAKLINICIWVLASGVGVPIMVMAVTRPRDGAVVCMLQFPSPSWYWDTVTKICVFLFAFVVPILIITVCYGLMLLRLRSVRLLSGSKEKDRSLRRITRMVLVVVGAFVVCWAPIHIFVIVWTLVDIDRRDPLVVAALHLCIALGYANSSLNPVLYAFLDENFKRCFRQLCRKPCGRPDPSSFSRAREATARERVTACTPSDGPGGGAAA

Nociceptin receptor [2] = target: T1, Nociceptin receptor (Homo sapiens, UniProt P41146); experiment: Binding affinity for opioid receptor like type, human Opioid receptor like 1 expressed in membrane homogenates of COS-1 or CHO cells; assay type: cell-based
T1 sequence (P41146 whole entry): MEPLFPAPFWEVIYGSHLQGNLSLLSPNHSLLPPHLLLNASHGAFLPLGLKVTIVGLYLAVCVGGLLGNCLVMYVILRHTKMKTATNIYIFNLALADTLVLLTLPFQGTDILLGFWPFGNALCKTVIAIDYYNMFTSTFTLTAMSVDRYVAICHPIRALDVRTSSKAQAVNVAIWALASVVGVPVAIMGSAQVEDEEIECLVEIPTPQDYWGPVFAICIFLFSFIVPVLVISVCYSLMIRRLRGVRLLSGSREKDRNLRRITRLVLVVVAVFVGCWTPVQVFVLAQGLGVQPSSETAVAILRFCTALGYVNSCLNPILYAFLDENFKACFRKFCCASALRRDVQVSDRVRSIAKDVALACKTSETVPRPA

Mu-type opioid receptor [3] = target: T2, Mu-type opioid receptor (Homo sapiens, UniProt P35372); experiment: Binding affinity for opioid receptor type, human Opioid receptor mu 1 expressed in membrane homogenates of COS-1 or CHO cells; assay type: cell-based
T2 sequence (P35372 whole entry): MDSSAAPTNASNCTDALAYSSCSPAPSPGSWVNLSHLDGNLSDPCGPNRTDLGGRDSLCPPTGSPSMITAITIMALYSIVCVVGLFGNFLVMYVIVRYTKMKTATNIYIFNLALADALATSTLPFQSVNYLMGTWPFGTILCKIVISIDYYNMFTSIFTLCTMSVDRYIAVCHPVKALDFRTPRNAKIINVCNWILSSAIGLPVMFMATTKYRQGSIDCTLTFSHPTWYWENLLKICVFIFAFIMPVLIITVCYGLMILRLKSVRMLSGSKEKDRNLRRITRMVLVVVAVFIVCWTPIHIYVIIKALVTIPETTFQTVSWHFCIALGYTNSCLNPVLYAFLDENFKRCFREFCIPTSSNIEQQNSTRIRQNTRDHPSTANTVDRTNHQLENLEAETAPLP

[4] = target: T3, Kappa-type opioid receptor (Homo sapiens, UniProt P41145); experiment: Binding affinity for opioid receptor type, human Opioid receptor kappa 1 expressed in membrane homogenates of COS-1 or CHO cells; assay type: cell-based
T3 sequence (P41145 whole entry): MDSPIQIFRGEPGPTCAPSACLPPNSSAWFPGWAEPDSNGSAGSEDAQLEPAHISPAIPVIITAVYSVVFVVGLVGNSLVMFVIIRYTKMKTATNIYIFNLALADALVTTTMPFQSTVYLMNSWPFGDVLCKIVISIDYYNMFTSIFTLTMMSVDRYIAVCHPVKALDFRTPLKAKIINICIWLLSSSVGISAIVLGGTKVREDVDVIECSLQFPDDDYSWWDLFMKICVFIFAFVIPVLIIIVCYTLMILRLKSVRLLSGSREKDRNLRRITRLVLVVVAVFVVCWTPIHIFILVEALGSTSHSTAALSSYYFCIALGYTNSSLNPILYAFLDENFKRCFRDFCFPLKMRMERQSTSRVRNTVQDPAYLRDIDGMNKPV

Mu-type opioid receptor [5] = target: T2, Mu-type opioid receptor; experiment: Stimulation of [35S]GTP-gamma-S, binding using COS-human Opioid receptor mu 1 membranes; assay type: functional
Procedure, shortened: (§1)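 Agonist-stimulated [35S]GTPγS binding to 5 μg membranes from COS cells transiently expressing human KOR or MOR. Incubation was 1 h at 30 °C with 0.2 nM [35S]GTPγS, GDP and increasing ligand concentrations, giving concentration–response data. Mean ± SEM of at least two separate experiments, each in triplicate.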

[6] = target: T3, Kappa-type opioid receptor; experiment: Stimulation of [35S]GTP-gamma-S, binding using COS-human Opioid receptor kappa 1 membranes; assay type: functional; procedure, shortened: as §1
Mu-type opioid receptor [7] = target: T2, Mu-type opioid receptor; experiment: Maximal activation of [35S]GTP-gamma-S, binding using COS-human Opioid receptor mu 1 membranes; assay type: functional
Procedure, shortened: (§2)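 Membranes (5 μg) from COS cells transiently transfected with human KOR or MOR, incubated 1 h at 30 °C with 0.2 nM [35S]GTPγS, GDP and increasing ligand concentrations. Maximal activation is given as percentage of basal [35S]GTPγS binding. Mean ± SEM of at least two separate experiments, each in triplicate.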

[8] = target: T3, Kappa-type opioid receptor; experiment: Maximal activation of [35S]GTP-gamma-S, binding using COS-human Opioid receptor kappa 1 membranes; assay type: functional; procedure, shortened: as §2
Nociceptin receptor [9] = target: T1, Nociceptin receptor

Row | Compound | Ki [1] [µM] | Ki (Nociceptin receptor [2]) [nM] | Ki (Mu-type opioid receptor [3]) [nM] | Ki [4] [nM] | EC50 (Mu-type opioid receptor [5]) [nM] | Ki ([1]; cos-1) [µM] | Ki (Nociceptin receptor [2]; cos-1) [nM] | Ki (Mu-type opioid receptor [3]; cos-1) [nM] | EC50 [6] [nM] | Ki ([4]; cos-1) [nM] | Activity (Mu-type opioid receptor [7]) [%] | Activity [8] | Ke (Nociceptin receptor [9]) [nM]
1 | CC(=O)N[C@@H](CCCN=C(N)N)C(=O)N[C@H](CC1CCCCC1)C(=O)N[C@@H](Cc1ccccc1)C(=O)N1[C@H](C(=O)N[C@H](CCCN=C(N)N)C(=O)N[C@H](Cc2ccc(Cl)cc2)C(N)=O)CC[C@@H]1C(C)(C)C | 2.34 | 1700 | 368 | 282 |  |  |  |  |  |  |  |  | 
2 | CC(=O)N[C@@H](CCCNC(=N)N)C(=O)N[C@H](CC1CCCCC1)C(=O)N[C@H]1CC[C@H]2CC[C@@H](C(=O)N[C@H](CCCNC(=N)N)C(=O)N[C@H](Cc3ccc(Cl)cc3)C(N)=O)N2C1=O |  |  |  |  | 1400 | 5.2 | 44 | 75 | > 1000 | 190 |  |  | 
3 | CC(=O)N[C@@H](CCCN=C(N)N)C(=O)N[C@H](CC1CCCCC1)C(=O)N[C@H]1C[C@H]2CCC[C@@H](C(=O)N[C@H](CCCN=C(N)N)C(=O)N[C@H](Cc3ccc(Cl)cc3)C(N)=O)N2C1=O |  |  |  |  |  | 10.9 | 2130 | 2700 |  | 1080 |  |  | 
4 | CC(=O)N[C@@H](CCCN=C(N)N)C(=O)NC(CC1CCCCC1)C(=O)NC1CC[C@H]2CCC[C@@H](C(=O)N[C@H](CCCN=C(N)N)C(=O)NC(Cc3ccc(Cl)cc3)C(N)=O)N2C1=O (stereo in doubt) | 7.05 | 35 | 496 | 441 | 2800 |  |  |  | > 1000 |  | 141 | 117% | 
5 | CC(=O)N[C@@H](CCCN=C(N)N)C(=O)NC(CC1CCCCC1)C(=O)N[C@H]1CC[C@@H]2SC[C@H](C(=O)N[C@H](CCCN=C(N)N)C(=O)NC(Cc3ccc(Cl)cc3)C(N)=O)N2C1=O (stereo in doubt) |  |  |  |  |  | 0.222 | 34 | 53 |  | 78 |  |  | 40
6 | CC(=O)N[C@@H](CCCN=C(N)N)C(=O)NC(CC1CCCCC1)C(=O)N[C@H]1CC[C@H]2SC[C@@H](C(=O)N[C@H](CCCN=C(N)N)C(=O)NC(Cc3ccc(Cl)cc3)C(N)=O)N2C1=O (stereo in doubt) |  |  |  |  |  |  |  |  |  |  | 207 | 122% and 120% | 400
